# FGF22 binding: FGF22 (human) thermal shift binding. Q9HCT0. recombinant FGF22 thermal shift, SYPRO orange fluorescence; percent of sucrose octasulfate shift, DMSO zero. activity (Tm shift, normalised), % at 9.99 µM. actives 1.5% (n = 340,000). AID 651658;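 active = mean Tm shift, scaled 0 neutral to 100 positive control, at about 1.3% or above, every replicate too, limit read from the data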
# UCH37 DUB inh: inhibitors of human deubiquitinating enzyme UCH37 | Q9Y5K5 | purified proteasome/UCH37, Ub-AMC cleavage fluorescence | inhibition, % (test concentration not listed) | actives 0.33% (n = 330,000);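 active = mean inhibition over replicate wells above about 20%, limit read from the data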;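 note: 0% = compound-free wells with enzyme and 100% = wells lacking proteasome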
#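 Test system – human UCH37 enzyme supplied as purified proteasome complex · Incubation – 30 min preincubation with enzyme, 25 min cleavage at room temperature · Detection – AMC fluorescence from Ub-AMC cleavage, excitation 355 nm, emission 460 nm · Benchmarks – no-proteasome wells (full inhibition) and compound-free wells (no inhibition)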
# NSD2 inh: blocks human histone methyltransferase NSD2. O96028. NSD2 peptide methylation, AlphaScreen, 120 min. inhibition, % at 12.5 µM. actives 0.54% (n = 310,000). AID 743445; in the data active = inhibition above about 50%
# Casp6 inh: caspase-6 (human) enzyme inhibition; P55212; purified caspase-6, Z-VEID-R110 cleavage fluorescence; inhibition, % at 12.5 µM; actives 0.53% (n = 350,000); AID 686996;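 active = mean inhibition across replicates at least about 35%, with every replicate also reaching that limit, limit read from the data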;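 note: 0% = median of neutral control wells and 100% = no fluorescence left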
# SIRT5 inh: inhibitors of human sirtuin-5 desuccinylase; AID 652115; actives 1.1% (n = 330,000); inhibition, % at 15 µM; Purified SirT5, succinyl-peptide AMC, trypsin-coupled fluorescence; in the data active = inhibition above about 15%
# Target sequence (Q9NXA8 whole entry, looked up): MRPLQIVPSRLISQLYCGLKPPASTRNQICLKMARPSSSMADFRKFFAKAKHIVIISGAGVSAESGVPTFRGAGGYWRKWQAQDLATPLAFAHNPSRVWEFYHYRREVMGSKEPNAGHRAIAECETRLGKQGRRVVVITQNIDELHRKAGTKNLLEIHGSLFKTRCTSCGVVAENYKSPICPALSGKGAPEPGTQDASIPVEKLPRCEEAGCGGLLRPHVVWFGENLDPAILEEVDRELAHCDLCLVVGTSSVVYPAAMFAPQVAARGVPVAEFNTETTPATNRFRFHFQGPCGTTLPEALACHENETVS
# The depositor's hits bear a star; . = no result shown; ! = not confirmed by another sample. Sampled rows, rich in hits. Any-hit rate of the full collection: about 2.6%.
SMILES,FGF22 binding,UCH37 DUB inh,NSD2 inh,Casp6 inh,SIRT5 inh
CC(CCN1CCc2nc(-c3ccccc3)c(-c3ccccc3)cc2C1)=NO[C@@H](C)c1cn([C@H](CO)Cc2ccccc2)nn1,.,0.7,.,.,.
COc1ccc(S(=O)(=O)Cc2ccc(C(=O)O)o2)cc1,0.0,1.9,-2.2,-1.2,-3.5
COc1cc2c3nnc(-c4ccccc4)c-3cn(Cc3ccc(F)cc3)c2cc1OC,43.8*,-99.2,-5.1,4.1,-1.8
CC1=C(C(=O)N(C)C)CC(CC(=O)NC2CC2)C(=O)N1CCC1=CCCCC1 (stereo not drawn),-0.1,.,.,-0.4,4.2
O=C([C@H]1[C@H](CO)[C@H]2Cn3c(ccc(C4=CCCCC4)c3=O)[C@H]2N1Cc1nccs1)N1CCCCC1,0.0,.,.,0.1,-8.5
COCC(=O)N1CC2(C1)[C@H](c1ccccc1)[C@H](CO)N2C(=O)NC1CCCC1,-0.4,.,.,0.1,3.5
Cc1ccc(C2NC(=S)NC3=C2C(=O)CCC3)cc1 (stereo not drawn),43.1*,5.0,.,-1.2,-0.8
O=C(CNC(=O)c1ccccc1)OCC(=O)N1N=C(c2ccc(Cl)cc2)CC1c1ccco1 (stereo not drawn),43.0*,2.3,-0.4,-1.4,-1.3
C[C@@H]1CCCCO[C@@H](CN(C)Cc2ccncc2)[C@H](C)CN([C@H](C)CO)C(=O)c2cc(NS(C)(=O)=O)ccc2O1,0.1,.,.,-5.5,1.7
COc1ccc(C)cc1NC(=O)CCN1CC(C)OC(C)C1 (stereo not drawn),0.2,3.1,-6.8,0.3,23.4*
CC[n+]1c(C)sc2c3ccsc3ccc21,43.3*,-1.2,1.4,-0.9,2.0
O=C(NN=Cc1ccc(C(=O)O)cc1)C1=NNC(c2ccccc2)(c2ccccc2)C1,.,9.1,.,.,.
COCCNC(=O)c1cc2c(c(-c3cccc(-c4cccc(F)c4)c3)n1)[C@H](CCO)N(S(=O)C(C)(C)C)C2 (stereo partly drawn),-0.1,.,.,-1.8,36.2*
O=C(Nc1nc(-c2cc3ccccc3o2)cs1)c1ccc(S(=O)(=O)N2CCCC2)cc1,42.9*,-5.8,6.9,0.7,-4.7
C[C@@H]1CN([C@@H](C)CO)S(=O)(=O)c2ccc(C#CC3(O)CCCC3)cc2O[C@H]1CN(C)C(=O)Cc1cccnc1,0.0,.,.,2.7,-2.6
C[C@H](CO)N1C[C@H](C)[C@H](CN(C)Cc2ccncc2)Oc2ncc(C#CCN(C)C)cc2C1=O,0.1,.,.,-0.8,40.8*!
COC(=O)[C@@]12C[C@@H](CC(=O)NCc3cccc(C(F)(F)F)c3)C(=O)N(Cc3cccc4ccccc34)C1=CCC(C)(C)C2,23.4*,.,.,-1.9,0.5
CC(C)C#Cc1ccc([C@H]2[C@H](C#N)N(C(=O)CN(C)C)[C@H]2CO)cc1,-0.1,.,.,-9.5,1.1
COc1ccc(NC(=O)N(C)C[C@H]2Oc3ccc(NS(=O)(=O)c4c(C)noc4C)cc3CC(=O)N([C@@H](C)CO)C[C@@H]2C)cc1,0.0,.,.,-1.1,0.5
COc1ccc(C=C2CS(=O)(=O)CC(=Cc3ccc(OC)cc3)C2=O)cc1,44.4*,.,.,-2.8,.
Oc1cc2c(cc1O)C1c3ccc(O)c(O)c3OCC1(O)C2 (stereo not drawn),-0.2,3.3,.,42.1*,0.6
O=C(O)CCN1C(=O)/C(=C\c2cccc(Oc3ccccc3)c2)SC1=S,0.2,20.9*,18.5,.,4.8
C[C@H]1CN([C@@H](C)CO)C(=O)c2cc(-c3ccc(F)cc3)cnc2O[C@@H]1CN(C)C(=O)Cc1ccccc1,0.0,.,.,2.6,2.6
C=CC1C2C(C)=CC(C3C(=O)N(C)C(=O)C32)N1Cc1ccc(OC)cc1 (stereo not drawn),-0.3,.,.,1.6,-5.2
CC(C)C(=O)NNC(=O)CSc1nc(C2CCCCC2)nc2ccccc12,.,3.2,0.1,.,.
